For one assay, the system named is MCF7. Briefly: Cytotoxicity against human MCF7 cells after 72 hrs by fluoroskan ascent microplate reader analysis. In kind it is functional, cell-based. As to conditions: MCF7, 72 h. The essentials: (§1)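 Cells were grown in DMEM with 10% FCS and 4 mM glutamine at 37 °C under CO2, then plated at densities suited to each line. Compounds were added as 3-fold dilutions in triplicate for 72 h.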

The next assay has as its system HT-29. Briefly: Cytotoxicity against human HT-29 cells after 72 hrs by fluoroskan ascent microplate reader analysis. As to conditions: HT-29, 72 h. In kind it is functional, cell-based. The essentials:
as §1

Another assay relates to K562. The assay can be described thus: Cytotoxicity against human K562 cells after 72 hrs by fluoroskan ascent microplate reader analysis. In kind it is functional, cell-based. Particulars: K562, 72 h. The essentials:
as §1

The next assay has as its system A-431. The assay can be described thus: Cytotoxicity against human A431 cells after 72 hrs by fluoroskan ascent microplate reader analysis. In kind it is functional, cell-based. Particulars: A-431, 72 h. The essentials: as §1
The target in assay [1] is Glycogen synthase kinase-3 beta (Homo sapiens) (UniProt P49841). The assay can be described thus: Inhibition of human recombinant GSK3B at 10 uM.
Assay [2] addresses T1, Retinoblastoma-associated protein (Homo sapiens) (UniProt P06400).
T1 sequence (whole entry): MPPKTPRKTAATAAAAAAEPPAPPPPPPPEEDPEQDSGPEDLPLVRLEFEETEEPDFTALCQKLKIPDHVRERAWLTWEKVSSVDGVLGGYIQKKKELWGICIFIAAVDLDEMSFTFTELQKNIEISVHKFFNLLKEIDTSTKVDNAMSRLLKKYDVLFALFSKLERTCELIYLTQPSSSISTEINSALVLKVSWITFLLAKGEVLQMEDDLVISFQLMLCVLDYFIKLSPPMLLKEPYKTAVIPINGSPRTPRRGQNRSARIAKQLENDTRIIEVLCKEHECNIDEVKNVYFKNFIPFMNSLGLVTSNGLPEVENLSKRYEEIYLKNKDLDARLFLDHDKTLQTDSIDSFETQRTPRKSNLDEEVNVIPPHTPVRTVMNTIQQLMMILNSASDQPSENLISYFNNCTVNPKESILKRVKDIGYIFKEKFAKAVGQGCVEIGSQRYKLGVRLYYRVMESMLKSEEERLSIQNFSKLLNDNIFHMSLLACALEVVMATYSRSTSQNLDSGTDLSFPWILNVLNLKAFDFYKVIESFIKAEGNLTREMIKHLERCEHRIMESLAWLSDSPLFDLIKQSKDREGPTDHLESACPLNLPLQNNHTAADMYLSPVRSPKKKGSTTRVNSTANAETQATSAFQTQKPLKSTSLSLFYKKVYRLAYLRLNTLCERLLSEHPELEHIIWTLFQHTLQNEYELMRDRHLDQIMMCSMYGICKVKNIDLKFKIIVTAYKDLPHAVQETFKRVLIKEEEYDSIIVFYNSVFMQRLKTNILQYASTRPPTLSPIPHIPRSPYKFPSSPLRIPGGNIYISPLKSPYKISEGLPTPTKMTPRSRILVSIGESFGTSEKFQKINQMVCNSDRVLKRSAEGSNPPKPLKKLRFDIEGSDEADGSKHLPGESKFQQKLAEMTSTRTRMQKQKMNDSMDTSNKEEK
The assay can be described thus: Inhibition of retinoblastoma protein phosphorylation at Ser249/Thr252, Ser807/811, Ser780, and Ser795 in human MCF7 cells after 24 hrs by immunoblotting. In kind it is cell-based. The essentials: (§2)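 Asynchronous, exponentially growing MCF-7 cells were exposed 24 h to a range of concentrations. Total lysates were made in Laemmli buffer, run on SDS-PAGE and blotted to nitrocellulose. Membranes were probed overnight at 4 °C with specific or phosphospecific antibodies (pRb S249/T252, S780, S795, S807/811), with tubulin as loading control and ECL detection.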
On the technique in general: In western blotting, separated proteins are transferred to a membrane and probed.

Assay [3] has as its target T1, Retinoblastoma-associated protein (Homo sapiens). The assay can be described thus: Inhibition of retinoblastoma protein in human MCF7 cells assessed as reduction of CDK6 level at 2.5 to 40 uM after 24 hrs by immunoblotting. In kind it is cell-based. The essentials: as §2
Assay [4] has the same target. The assay can be described thus: Inhibition of retinoblastoma protein in human MCF7 cells assessed as reduction of cyclin A level at 2.5 to 40 uM after 24 hrs by immunoblotting. In kind it is cell-based. The essentials: as §2
The subject of assay [5] is RPMI-8226. Briefly: Cell cycle arrest in human RPMI8226 cells assessed as decrease in S phase cell population after 24 hrs using propidium iodide and BrdU staining by flow cytometry. In kind it is functional, cell-based. The essentials:
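Asynchronously growing RPMI-8226 multiple myeloma cells were exposed for 24 h. Cells were double-stained with propidium iodide and BrdU and analysed by flow cytometry for G1, S, G2/M and BrdU-positive fractions. The subG1 population was taken as indicative of apoptosis.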
In general terms: Incorporation of labelled thymidine or its analogues reports DNA synthesis.

Assay [6] concerns RPMI-8226. The assay can be described thus: Induction of apoptosis in human RPMI8226 cells assessed as cleaved fragmentation of caspase3 after 24 hrs by immunoblot analysis. In kind it is functional, cell-based. The essentials:
(§3)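 RPMI-8226 cells were treated continuously for 24 h, and total lysates were made in Laemmli buffer, run on SDS-PAGE and blotted to nitrocellulose. Loading was checked with Ponceau-S. Membranes were blocked in milk or BSA, probed overnight at 4 °C with antibodies to PARP, caspase-3 and Mcl-1, then peroxidase secondary (1:2000), with ECL detection.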

The test system of assay [7] is RPMI-8226. Briefly: Induction of apoptosis in human RPMI8226 cells assessed as induction of PARP cleavage after 24 hrs by immunoblot analysis. In kind it is functional, cell-based. The essentials:
as §3

The test system of assay [8] is RPMI-8226. The assay can be described thus: Induction of apoptosis in human RPMI8226 cells assessed as down-regulation of Mcl-1 after 24 hrs by immunoblot analysis. In kind it is functional, cell-based. The essentials:
as §3

In assay [9] the target is Cellular tumor antigen p53 (Homo sapiens) (UniProt P04637). The assay can be described thus: Induction of p53-dependent transcriptional activity in human ARN8 cells assessed as beta-galactosidase activity at 10 to 20 uM after 24 hrs by immunofluorescence assay. In kind it is cell-based. The essentials:
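ARN8 melanoma cells stably carrying the p53-responsive pRGCΔfoslacZ reporter were exposed to inhibitors for 24 h, permeabilized with 0.3% Triton X-100 for 15 min, and given MUG substrate (final 80 μM). Fluorescence was read at 355/460 nm after 1 h. Data are mean ± SD of three independent experiments.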

The next assay deals with U2OS. Briefly: Reduction of homologous recombination in human DR-U2OS-GFP cells expressing I-SceI nuclease at 5 uM after 56 hrs […] relative to control. In kind it is functional.
Assay [10] concerns the target Cyclin-dependent kinase 5/CDK5 activator 1 (Homo sapiens) (UniProt Q00535+Q15078). Particulars: at 10 µM.

The term IC50 denotes the concentration that gives 50% inhibition. The low end stands for inhibition by little substance, the high end for a need for much substance. A word on the inhibition: it is the relative decrease from the control value, in per cent.

Active and inactive are the calls of the source. No cut-off for these calls is given here.

Sequence of Cellular tumor antigen p53 (Homo sapiens) (P04637 whole entry, looked up): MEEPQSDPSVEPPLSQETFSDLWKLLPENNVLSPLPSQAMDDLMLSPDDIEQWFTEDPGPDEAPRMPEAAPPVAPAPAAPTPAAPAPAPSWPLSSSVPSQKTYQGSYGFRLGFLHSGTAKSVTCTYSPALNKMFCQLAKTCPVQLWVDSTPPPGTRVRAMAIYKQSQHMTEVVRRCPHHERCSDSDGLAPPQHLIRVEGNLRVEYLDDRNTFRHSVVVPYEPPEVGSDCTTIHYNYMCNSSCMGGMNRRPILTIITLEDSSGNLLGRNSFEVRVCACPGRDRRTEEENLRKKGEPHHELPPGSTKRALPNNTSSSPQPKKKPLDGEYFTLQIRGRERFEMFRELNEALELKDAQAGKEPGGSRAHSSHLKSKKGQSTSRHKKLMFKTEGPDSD
Sequence of Glycogen synthase kinase-3 beta (Homo sapiens) (P49841 whole entry, looked up): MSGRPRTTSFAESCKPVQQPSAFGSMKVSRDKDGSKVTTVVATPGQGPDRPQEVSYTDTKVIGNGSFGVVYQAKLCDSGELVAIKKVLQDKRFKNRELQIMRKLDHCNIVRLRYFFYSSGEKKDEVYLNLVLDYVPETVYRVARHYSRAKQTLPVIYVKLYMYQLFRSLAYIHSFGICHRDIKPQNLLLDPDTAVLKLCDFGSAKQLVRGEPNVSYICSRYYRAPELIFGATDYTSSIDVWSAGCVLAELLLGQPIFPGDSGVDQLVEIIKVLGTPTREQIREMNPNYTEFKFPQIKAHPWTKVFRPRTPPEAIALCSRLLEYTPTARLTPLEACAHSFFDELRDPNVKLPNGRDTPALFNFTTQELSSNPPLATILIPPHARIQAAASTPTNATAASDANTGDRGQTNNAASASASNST
Sequence of Cyclin-dependent kinase 5/CDK5 activator 1 (Homo sapiens) (Q00535 whole entry): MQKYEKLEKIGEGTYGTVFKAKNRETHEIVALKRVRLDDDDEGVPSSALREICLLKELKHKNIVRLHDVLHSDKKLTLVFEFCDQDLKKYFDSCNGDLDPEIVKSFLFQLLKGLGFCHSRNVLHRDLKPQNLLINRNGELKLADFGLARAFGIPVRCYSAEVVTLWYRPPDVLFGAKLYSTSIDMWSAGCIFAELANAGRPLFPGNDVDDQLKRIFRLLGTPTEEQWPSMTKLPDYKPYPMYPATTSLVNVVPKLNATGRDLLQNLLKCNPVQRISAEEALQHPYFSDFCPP
Sequence of Cyclin-dependent kinase 5/CDK5 activator 1 (Homo sapiens) (Q15078 99-307 partner limits assumed): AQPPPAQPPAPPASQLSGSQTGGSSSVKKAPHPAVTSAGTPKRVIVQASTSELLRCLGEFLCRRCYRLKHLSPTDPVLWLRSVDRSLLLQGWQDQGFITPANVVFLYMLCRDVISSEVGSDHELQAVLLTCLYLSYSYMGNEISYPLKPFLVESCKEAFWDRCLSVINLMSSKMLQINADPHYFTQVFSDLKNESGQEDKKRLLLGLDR

As for `CC[C@H](CO)Nc1nc(NCc2ccccc2)c2[nH]nc(C(C)C)c2n1`, the IC50 in the assay on MCF7 came to 7.5 µM; in the assay with HT-29, 6.6 µM; with K562, 7.7 µM; in the assay with A-431, 7.7 µM. Also, the figures for the inhibition in assay [1], in [2] and in assay [10] were 54%, “Dose-dependent effect” and 95%, respectively. For the same compound, the inhibition entry in assay [3] and in [4] was “inactive” each time. Moreover, the result (in the assay on RPMI-8226 [5]; with RPMI-8226 [6]; in the assay with RPMI-8226 [7]; in the assay with RPMI-8226 [8]; in assay [9]) was Active. The inhibition at 5 µM with U2OS worked out at 66%.

The record behind these values is ChEMBL document CHEMBL1765057, “Pyrazolo[4,3-d]pyrimidine bioisostere of roscovitine: evaluation of a novel selective inhibitor of cyclin-dependent kinases with antiproliferative activity” (J Med Chem, 2011).
